One data set deals with Proteus vulgaris. The experiment in a line: Antibacterial activity against Proteus vulgaris ATCC 12454 after 22 hrs by CLSI microbroth assay. The class given is functional, organism-based.
A further data set relates to Vero. The experiment in a line: Cytotoxicity against African green monkey Vero cells after 24 hrs by alamar blue assay. Conditions: chlorocebus sabaeus. The class given is cell-based.
For another data set, the system named is Pseudomonas aeruginosa. Nature of the data set: Antibacterial activity against Pseudomonas aeruginosa ATCC 14210 after 22 hrs by CLSI microbroth assay. It is filed as functional, organism-based.
A further data set deals with Staphylococcus aureus. The experiment in a line: Antibacterial activity against methicillin-resistant Staphylococcus aureus ATCC 33591 after 22 hrs by CLSI microbroth assay. The note with it: ATCC 33591, 22 h. The class given is functional. The method, boiled down: (§1)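 Run within a six-organism panel: MRSA, Staphylococcus warneri and vancomycin-resistant E. faecium (Gram-positive), Proteus vulgaris and Pseudomonas aeruginosa (Gram-negative), and the yeast Candida albicans. Read-out was the minimum inhibitory concentration, reported in μg mL−1.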

A further data set relates to Enterococcus faecium. Nature of the data set: Antibacterial activity against vancomycin-resistant Enterococcus faecium EF379 after 22 hrs by CLSI microbroth assay. It is filed as functional. The note with it: EF379, 22 h. The procedure, abridged:
as §1

A further data set relates to BJ. Nature of the data set: Cytotoxicity against human BJ cells after 24 hrs by alamar blue assay. The class given is cell-based.
The subject of another data set is Staphylococcus warneri. The experiment in a line: Antibacterial activity against Staphylococcus warneri ATCC 17917 after 22 hrs by CLSI microbroth assay. The note with it: ATCC 17917, 22 h. It is filed as functional.

Converted amounts (≈) assume the structure as drawn. The source made the active and inactive calls. The rule behind the calls is not given here.

As to `Cc1cc(O)c2c3c(n([C@@H](CCCCNC(=O)C(F)(F)F)C(=O)O)c(=O)c2c1)C(=O)c1c(O[C@H]2C[C@@H](O)[C@@H](O)[C@H](C)O2)cccc1C3=O`, the result in the data set on Proteus vulgaris and in the data set on Pseudomonas aeruginosa was inactive. Further, the MIC90 in the data set with Vero and against BJ was > 128 µg/mL each time. The MIC with Staphylococcus aureus, with Enterococcus faecium and against Staphylococcus warneri was ≥ 100 µg/mL each time.

`Cc1cc(O)c2c(c1)C1OC(=O)[C@H](CCCCNC(=O)C(F)(F)F)N1C1=C2C(=O)c2cccc(O[C@H]3C[C@@H](O)[C@@H](O)[C@H](C)O3)c2C1=O` (some centres undefined): the outcome in the data set with Proteus vulgaris and in the data set on Pseudomonas aeruginosa was inactive. The MIC90 in the data set with Vero and against BJ was > 128 µg/mL throughout. Also, the MIC stood at 3 µg/mL (≈ 4.54 µM) in the data set with Staphylococcus aureus, 13 µg/mL (≈ 19.7 µM) in the data set with Enterococcus faecium and 3 µg/mL (≈ 4.54 µM) against Staphylococcus warneri.

The values above are taken from ChEMBL document CHEMBL4190190, “Furan and Lactam Jadomycin Biosynthetic Congeners Isolated from Streptomyces venezuelae ISP5230 Cultured with Nε-Trifluoroacetyl-l-lysine” (J Nat Prod, 2017).
